Measurements taken from ChEMBL document CHEMBL3779892, “Increasing the binding affinity of VEGFR-2 inhibitors by extending their hydrophobic interaction with the active site: Design, synthesis and biological evaluation of 1-substituted-4-(4-methoxybenzyl)phthalazine derivatives” (Eur J Med Chem, 2016).

What was measured:
Format in all cases: functional
[1] = tested on: ACHN; assay: Growth inhibition of human ACHN cells at 10 uM after 48 hrs by sulforhodamine B assay; conditions: read-out: GI
Procedure, shortened: (§1)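 Run at NCI on the 60-line panel. Cells grown in RPMI 1640 with 5% FBS and 2 mM L-glutamine, plated at 5000–40,000 cells/well by doubling time, and held 24 h at 37 °C before dosing. Drug (DMSO stock) given at a single final 10 µM in triplicate wells for 48 h. Adherent cells fixed with cold TCA (10% final), suspension cells with 16% TCA. SRB stain read at 515 nm. Percent growth from Tz, C and Ti.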

[2] = Growth inhibition of human RXF393 cells at 10 uM after 48 hrs by sulforhodamine B assay; conditions: RXF 393, 48 h, read-out: GI; procedure, shortened: as §1
[3] = tested on: HT-29; assay: Growth inhibition of human HT-29 cells at 10 uM after 48 hrs by sulforhodamine B assay; conditions: HT-29, 48 h, read-out: GI; procedure, shortened: as §1
[4] = tested on: M14; assay: Growth inhibition of human M14 cells at 10 uM after 48 hrs by sulforhodamine B assay; conditions: M14, 48 h, read-out: GI; procedure, shortened: as §1
[5] = Growth inhibition of human OVCAR8 cells at 10 uM after 48 hrs by sulforhodamine B assay; conditions: OVCAR-8, 48 h, read-out: GI; procedure, shortened: as §1
[6] = tested on: MCF7; assay: Growth inhibition of human MCF7 cells at 10 uM after 48 hrs by sulforhodamine B assay; conditions: MCF7, 48 h, read-out: GI; procedure, shortened: as §1
[7] = Growth inhibition of human HOP92 cells at 10 uM after 48 hrs by sulforhodamine B assay; conditions: HOP-92, 48 h, read-out: GI; procedure, shortened: as §1
[8] = Growth inhibition of human LOXIMVI cells at 10 uM after 48 hrs by sulforhodamine B assay; conditions: LOX IMVI, read-out: GI; procedure, shortened: as §1
[9] = Growth inhibition of human SW620 cells at 10 uM after 48 hrs by sulforhodamine B assay; conditions: SW-620, 48 h, read-out: GI
Procedure, shortened: (§2)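 NCI-60 panel, adherent cells grown in RPMI 1640 with 5% FBS and 2 mM L-glutamine, plated at 5000–40,000 cells/well and preincubated 24 h at 37 °C, 5% CO2. 10 µM final compound from DMSO stock, triplicate wells, 48 h. Fixed with cold TCA (10% final, 60 min, 4 °C) and stained with 0.4% SRB. Absorbance read at 515 nm; growth calculated against time-zero and control wells.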

[10] = Growth inhibition of human SNB19 cells at 10 uM after 48 hrs by sulforhodamine B assay; conditions: SNB-19, 48 h, read-out: GI; procedure, shortened: as §1
[11] = tested on: CCRF-CEM; assay: Growth inhibition of human CCRF-CEM cells at 10 uM after 48 hrs by sulforhodamine B assay; conditions: read-out: GI; procedure, shortened: as §1
[12] = tested on: KM12; assay: Growth inhibition of human KM12 cells at 10 uM after 48 hrs by sulforhodamine B assay; conditions: KM12, 48 h, read-out: GI; procedure, shortened: as §1
[13] = Growth inhibition of human COLO205 cells at 10 uM after 48 hrs by sulforhodamine B assay; conditions: COLO 205, 48 h, read-out: GI; procedure, shortened: as §1
[14] = tested on: MDA-MB-468; assay: Growth inhibition of human MDA-MB-468 cells at 10 uM after 48 hrs by sulforhodamine B assay; conditions: MDA-MB-468, 48 h, read-out: GI; procedure, shortened: as §1
[15] = Growth inhibition of human HCT116 cells at 10 uM after 48 hrs by sulforhodamine B assay; conditions: HCT-116, 48 h, read-out: GI; procedure, shortened: as §1
[16] = Growth inhibition of human BT549 cells at 10 uM after 48 hrs by sulforhodamine B assay; conditions: BT-549, 48 h, read-out: GI; procedure, shortened: as §1
[17] = Growth inhibition of human RPMI8226 cells at 10 uM after 48 hrs by sulforhodamine B assay; conditions: RPMI-8226, 48 h, read-out: GI; procedure, shortened: as §1
[18] = tested on: SK-MEL-28; assay: Growth inhibition of human SK-MEL-28 cells at 10 uM after 48 hrs by sulforhodamine B assay; conditions: SK-MEL-28, 48 h, read-out: GI; procedure, shortened: as §1
[19] = tested on: K562; assay: Growth inhibition of human K562 cells at 10 uM after 48 hrs by sulforhodamine B assay; conditions: K562, 48 h, read-out: GI; procedure, shortened: as §1
[20] = Growth inhibition of human SF295 cells at 10 uM after 48 hrs by sulforhodamine B assay; conditions: SF-295, 48 h, read-out: GI; procedure, shortened: as §1
[21] = Growth inhibition of human HCC2998 cells at 10 uM after 48 hrs by sulforhodamine B assay; conditions: HCC 2998, 48 h, read-out: GI; procedure, shortened: as §1
[22] = tested on: NCI-H460; assay: Growth inhibition of human NCI-H460 cells at 10 uM after 48 hrs by sulforhodamine B assay; conditions: NCI-H460, 48 h, read-out: GI; procedure, shortened: as §1
[23] = Growth inhibition of human PC3 cells at 10 uM after 48 hrs by sulforhodamine B assay; conditions: PC-3, 48 h, read-out: GI; procedure, shortened: as §1
[24] = Growth inhibition of human SF268 cells at 10 uM after 48 hrs by sulforhodamine B assay; conditions: SF-268, 48 h, read-out: GI; procedure, shortened: as §1
[25] = tested on: Malme-3M; assay: Growth inhibition of human MALME-3M cells at 10 uM after 48 hrs by sulforhodamine B assay; conditions: read-out: GI; procedure, shortened: as §1
[26] = Growth inhibition of human OVCAR5 cells at 10 uM after 48 hrs by sulforhodamine B assay; conditions: OVCAR-5, 48 h, read-out: GI; procedure, shortened: as §1
[27] = Growth inhibition of human HCT15 cells at 10 uM after 48 hrs by sulforhodamine B assay; conditions: HCT-15, 48 h, read-out: GI; procedure, shortened: as §1
[28] = Growth inhibition of human UO31 cells at 10 uM after 48 hrs by sulforhodamine B assay; conditions: UO-31, 48 h, read-out: GI; procedure, shortened: as §2
[29] = tested on: SN12C; assay: Growth inhibition of human SN12C cells at 10 uM after 48 hrs by sulforhodamine B assay; conditions: read-out: GI; procedure, shortened: as §1
[30] = tested on: A549; assay: Growth inhibition of human A549 cells at 10 uM after 48 hrs by sulforhodamine B assay; conditions: A549, 48 h, read-out: GI; procedure, shortened: as §1
[31] = tested on: SK-MEL-5; assay: Growth inhibition of human SK-MEL-5 cells at 10 uM after 48 hrs by sulforhodamine B assay; conditions: SK-MEL-5, 48 h, read-out: GI; procedure, shortened: as §1
[32] = Growth inhibition of human SKOV3 cells at 10 uM after 48 hrs by sulforhodamine B assay; conditions: SK-OV-3, 48 h, read-out: GI; procedure, shortened: as §1
[33] = Growth inhibition of human OVCAR4 cells at 10 uM after 48 hrs by sulforhodamine B assay; conditions: OVCAR-4, 48 h, read-out: GI; procedure, shortened: as §1
[34] = tested on: SR; assay: Growth inhibition of human SR cells at 10 uM after 48 hrs by sulforhodamine B assay; conditions: read-out: GI
Procedure, shortened: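 NCI-60 screen. Cells were grown in RPMI 1640 with 5% FBS and 2 mM L-glutamine, plated at 5000–40,000 cells/well and held 24 h at 37 °C, 5% CO2. Single 10 µM final dose from DMSO stock, triplicate wells, 48 h. Settled cells were fixed with 80% TCA (16% final) and stained with 0.4% SRB. Dye was solubilized in 10 mM Tris and read at 515 nm. Growth was calculated against time-zero and untreated wells.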

Structure (SMILES) | inhibition of growth at 10 µM [1] [%] | inhibition of growth at 10 µM [2] [%] | inhibition of growth at 10 µM [3] [%] | inhibition of growth at 10 µM [4] [%] | inhibition of growth at 10 µM [5] [%] | inhibition of growth at 10 µM [6] [%] | inhibition of growth at 10 µM [7] [%] | inhibition of growth at 10 µM [8] [%] | inhibition of growth at 10 µM [9] [%] | inhibition of growth at 10 µM [10] [%] | inhibition of growth at 10 µM [11] [%] | inhibition of growth at 10 µM [12] [%] | inhibition of growth at 10 µM [13] [%] | inhibition of growth at 10 µM [14] [%] | inhibition of growth at 10 µM [15] [%] | inhibition of growth at 10 µM [16] [%] | inhibition of growth at 10 µM [17] [%] | inhibition of growth at 10 µM [18] [%] | inhibition of growth at 10 µM [19] [%] | inhibition of growth at 10 µM [20] [%] | further results
COc1ccc(Cc2nnc(Nc3cccc(OC)c3)c3ccccc23)cc1 | < 30 | 32 | < 30 | < 30 | < 30 | < 30 | 53 | < 30 | < 30 | 30 | < 30 | < 30 | < 30 | < 30 | 40 | < 30 | 77 | < 30 | < 30 | < 30 | inhibition of growth at 10 µM [21]: < 30%; inhibition of growth at 10 µM [22]: < 30%; inhibition of growth at 10 µM [23]: 30%; inhibition of growth at 10 µM [24]: < 30%; inhibition of growth at 10 µM [25]: < 30%; inhibition of growth at 10 µM [26]: < 30%; inhibition of growth at 10 µM [27]: < 30%; inhibition of growth at 10 µM [28]: 57%; inhibition of growth at 10 µM [29]: < 30%; inhibition of growth at 10 µM [30]: < 30%; inhibition of growth at 10 µM [31]: < 30%; inhibition of growth at 10 µM [32]: < 30%; inhibition of growth at 10 µM [33]: < 30%; inhibition of growth at 10 µM [34]: 35%
COc1ccc(Cc2nnc(Nc3ccc(NC(=O)Nc4ccccc4Cl)cc3)c3ccccc23)cc1 | < 30 | 48 | < 30 | < 30 | < 30 | 32 | < 30 | < 30 | < 30 | < 30 | < 30 | < 30 | < 30 | < 30 | < 30 | < 30 | 33 | < 30 | < 30 | < 30 | inhibition of growth at 10 µM [21]: < 30%; inhibition of growth at 10 µM [22]: < 30%; inhibition of growth at 10 µM [23]: < 30%; inhibition of growth at 10 µM [24]: < 30%; inhibition of growth at 10 µM [25]: < 30%; inhibition of growth at 10 µM [26]: < 30%; inhibition of growth at 10 µM [27]: < 30%; inhibition of growth at 10 µM [28]: < 30%; inhibition of growth at 10 µM [29]: < 30%; inhibition of growth at 10 µM [30]: < 30%; inhibition of growth at 10 µM [31]: < 30%; inhibition of growth at 10 µM [32]: < 30%; inhibition of growth at 10 µM [33]: < 30%; inhibition of growth at 10 µM [34]: < 30%
COc1ccc(Cc2nnc(Nc3ccc(C#N)cc3)c3ccccc23)cc1 | < 30 | < 30 | < 30 | < 30 | < 30 | < 30 | 36 | < 30 | < 30 | < 30 | < 30 | < 30 | < 30 | 30 | < 30 | < 30 | < 30 | < 30 | < 30 | < 30 | inhibition of growth at 10 µM [21]: < 30%; inhibition of growth at 10 µM [22]: < 30%; inhibition of growth at 10 µM [23]: 34%; inhibition of growth at 10 µM [24]: < 30%; inhibition of growth at 10 µM [25]: < 30%; inhibition of growth at 10 µM [26]: < 30%; inhibition of growth at 10 µM [27]: < 30%; inhibition of growth at 10 µM [28]: 49%; inhibition of growth at 10 µM [29]: < 30%; inhibition of growth at 10 µM [30]: < 30%; inhibition of growth at 10 µM [31]: < 30%; inhibition of growth at 10 µM [32]: < 30%; inhibition of growth at 10 µM [33]: < 30%; inhibition of growth at 10 µM [34]: < 30%
